Laboratory results published in ChEMBL document CHEMBL3603779, “Identification and Optimization of Benzimidazole Sulfonamides as Orally Bioavailable Sphingosine 1-Phosphate Receptor 1 Antagonists with in Vivo Activity” (J Med Chem, 2015).
The source made the active and inactive calls. No cut-off for these calls is given here.

Assays:
[1] = target: T1, Sphingosine 1-phosphate receptor 1 (Homo sapiens, UniProt P21453); assay: Antagonist activity against human S1P1 receptor expressed in human U2OS cells co-expressing GFP assessed as inhibition of S1P-induced receptor translocation; format: cell-based
Method in brief: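 Cellular S1P1 translocation (internalization) assay with antagonist; EC50 reported as mean of at least three separate determinations ± standard deviation.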

[2] = target: Sphingosine 1-phosphate receptor 3 (Homo sapiens) (UniProt Q99500); assay: Antagonist activity against S1P3 receptor (unknown origin)
[3] = Intrinsic clearance in human liver microsomes pre-incubated at 37 degC for 5 mins before NADPH addition by LCMS/MS method; format: ADME; conditions: read-out: CLH
Cytochrome P450 3A5 [4] = target: T2, Cytochrome P450 3A5 (Homo sapiens, UniProt P20815); assay: Induction of CYP3A5 activation in human hepatocytes at 10 uM incubated for 48 hrs using testosterone substrate relative to rifampicin; format: ADME, cell-based, Hepatocyte
Method in brief: (§1)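 Human hepatocyte CYP3A induction, testosterone probe with 6-β-hydroxytestosterone as marker; activity expressed as % of the rifampicin response; hepatocytes from two donors tested.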

[5] = Lipophilicity, log D of the compound at pH 7.4; format: physicochemical; conditions: buffer
[6] = target: T3, Nuclear receptor subfamily 1 group I member 2 (Homo sapiens, UniProt O75469); assay: Activation of human PXR expressed in human HepG2 cells co-expressing CYP3A4 assessed as CYP3A4 activation at 10 uM by luciferase reporter gene assay relative to rifampicin; format: ADME, cell-based; conditions: hepg2, 10 µM
T3 sequence (O75469 whole entry): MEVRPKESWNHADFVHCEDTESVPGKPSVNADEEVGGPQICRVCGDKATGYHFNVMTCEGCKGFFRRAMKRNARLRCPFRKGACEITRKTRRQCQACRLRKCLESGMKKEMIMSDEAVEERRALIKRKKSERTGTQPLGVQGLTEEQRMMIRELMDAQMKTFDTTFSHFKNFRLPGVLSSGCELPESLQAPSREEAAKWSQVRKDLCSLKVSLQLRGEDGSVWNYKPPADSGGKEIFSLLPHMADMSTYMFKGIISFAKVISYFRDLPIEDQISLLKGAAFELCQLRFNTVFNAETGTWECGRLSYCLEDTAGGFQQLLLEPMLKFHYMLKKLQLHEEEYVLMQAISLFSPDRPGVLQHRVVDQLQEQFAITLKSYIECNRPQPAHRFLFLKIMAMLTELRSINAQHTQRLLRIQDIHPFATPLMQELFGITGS
Method in brief: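 Single-concentration PXR reporter gene screen, compound at 10 μM; activation expressed as a percentage of the response to rifampicin, also at 10 μM.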

Cytochrome P450 3A4 [7] = target: T4, Cytochrome P450 3A4 (Homo sapiens, UniProt P08684); assay: Induction of CYP3A4 activation in human hepatocytes at 10 uM incubated for 48 hrs using testosterone substrate relative to rifampicin; format: ADME, cell-based, Hepatocyte; method in brief: as §1
Cytochrome P450 2C19 = Cytochrome P450 2C19 (Homo sapiens, UniProt P33261); assay: Inhibition of CYP2C19 in human liver microsomes incubated for 5 mins in presence of NADPH and specific substrates by LC/MS/MS method; format: ADME
Cytochrome P450 2D6 = Cytochrome P450 2D6 (Homo sapiens, UniProt P10635); assay: Inhibition of CYP2D6 in human liver microsomes incubated for 5 mins in presence of NADPH and specific substrates by LC/MS/MS method; format: ADME
[8] = Oral bioavailability in Han Wistar rat at 5 to 10 mg/kg by LC-MS/MS method; format: ADME, organism-based; conditions: in vivo
[9] = target: T1, Sphingosine 1-phosphate receptor 1; assay: Antagonist activity against S1P1 receptor (unknown origin) expressed in human U2OS cells co-expressing GFP assessed as right-ward shift of S1P-induced response; format: cell-based
Method in brief: (§2)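 S1P concentration-response curves for receptor internalization run at a series of fixed antagonist concentrations, giving both curve shift and maximal internalization.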

[10] = target: T1, Sphingosine 1-phosphate receptor 1; assay: Antagonist activity against S1P1 receptor (unknown origin) expressed in human U2OS cells co-expressing GFP assessed as reduction in maximal amount of S1P-induced receptor translocation; format: cell-based; method in brief: as §2
[11] = target: Sphingosine 1-phosphate receptor 1 (Mus musculus) (UniProt O08530); assay: Antagonist activity against mouse S1P1 receptor expressed in human U2OS cells co-expressing GFP assessed as inhibition of S1P-induced receptor translocation; format: cell-based
Cytochrome P450 3A5 [12] = target: T2, Cytochrome P450 3A5; assay: Inhibition of CYP3A5 in human liver microsomes incubated for 5 mins in presence of NADPH and specific substrates by LC/MS/MS method; format: ADME
Cytochrome P450 3A4 [13] = target: T4, Cytochrome P450 3A4; assay: Inhibition of CYP3A4 in human liver microsomes incubated for 5 mins in presence of NADPH and specific substrates by LC/MS/MS method; format: ADME

T4 sequence (P08684 whole entry): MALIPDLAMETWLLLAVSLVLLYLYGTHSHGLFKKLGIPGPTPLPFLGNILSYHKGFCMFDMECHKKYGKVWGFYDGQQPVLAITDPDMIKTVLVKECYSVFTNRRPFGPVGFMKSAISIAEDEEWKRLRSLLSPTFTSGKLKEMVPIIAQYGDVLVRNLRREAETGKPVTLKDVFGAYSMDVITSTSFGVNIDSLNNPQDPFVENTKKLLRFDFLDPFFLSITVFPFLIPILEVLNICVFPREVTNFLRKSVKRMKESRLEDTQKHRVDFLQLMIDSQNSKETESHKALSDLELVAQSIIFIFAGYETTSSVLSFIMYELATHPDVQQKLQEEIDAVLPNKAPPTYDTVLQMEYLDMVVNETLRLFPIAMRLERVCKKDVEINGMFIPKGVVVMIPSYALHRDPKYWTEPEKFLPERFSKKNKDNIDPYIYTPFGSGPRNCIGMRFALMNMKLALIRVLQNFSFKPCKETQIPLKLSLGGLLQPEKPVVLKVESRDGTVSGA
T1 sequence (P21453 whole entry): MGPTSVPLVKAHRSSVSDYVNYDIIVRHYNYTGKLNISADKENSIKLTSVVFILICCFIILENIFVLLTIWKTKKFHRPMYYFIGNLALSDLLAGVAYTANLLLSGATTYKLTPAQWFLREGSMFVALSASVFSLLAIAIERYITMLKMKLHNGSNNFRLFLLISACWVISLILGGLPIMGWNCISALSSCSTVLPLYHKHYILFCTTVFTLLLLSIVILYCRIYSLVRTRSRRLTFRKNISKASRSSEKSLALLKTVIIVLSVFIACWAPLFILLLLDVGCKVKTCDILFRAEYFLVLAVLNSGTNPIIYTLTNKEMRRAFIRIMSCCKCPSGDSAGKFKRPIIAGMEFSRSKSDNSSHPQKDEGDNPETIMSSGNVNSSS
T2 sequence (P20815 whole entry): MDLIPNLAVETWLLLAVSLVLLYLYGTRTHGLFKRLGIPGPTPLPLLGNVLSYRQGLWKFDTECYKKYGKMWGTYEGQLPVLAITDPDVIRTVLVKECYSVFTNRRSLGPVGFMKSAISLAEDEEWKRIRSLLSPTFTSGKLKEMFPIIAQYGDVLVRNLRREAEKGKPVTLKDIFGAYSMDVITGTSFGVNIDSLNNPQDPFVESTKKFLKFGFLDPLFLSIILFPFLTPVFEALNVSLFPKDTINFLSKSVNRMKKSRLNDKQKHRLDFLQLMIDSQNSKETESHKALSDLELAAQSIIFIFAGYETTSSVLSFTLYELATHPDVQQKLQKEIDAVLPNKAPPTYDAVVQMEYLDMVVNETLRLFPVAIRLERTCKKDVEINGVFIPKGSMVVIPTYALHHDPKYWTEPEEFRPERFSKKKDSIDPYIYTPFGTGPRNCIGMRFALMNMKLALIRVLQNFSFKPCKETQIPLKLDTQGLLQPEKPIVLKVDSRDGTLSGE
Chain of Cytochrome P450 2C19 (P33261 whole entry): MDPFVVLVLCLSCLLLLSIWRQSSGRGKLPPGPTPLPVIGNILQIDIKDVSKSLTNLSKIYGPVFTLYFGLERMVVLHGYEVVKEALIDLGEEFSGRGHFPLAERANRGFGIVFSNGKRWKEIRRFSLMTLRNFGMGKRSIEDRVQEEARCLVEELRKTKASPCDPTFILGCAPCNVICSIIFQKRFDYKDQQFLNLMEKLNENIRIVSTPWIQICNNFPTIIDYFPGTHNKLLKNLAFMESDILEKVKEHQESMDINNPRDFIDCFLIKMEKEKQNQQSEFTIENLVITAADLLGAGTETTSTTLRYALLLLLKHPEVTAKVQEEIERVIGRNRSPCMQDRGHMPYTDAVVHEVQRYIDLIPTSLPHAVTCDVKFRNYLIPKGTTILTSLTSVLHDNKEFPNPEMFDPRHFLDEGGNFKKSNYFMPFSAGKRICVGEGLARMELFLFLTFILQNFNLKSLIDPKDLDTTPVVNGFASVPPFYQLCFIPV
Chain of Sphingosine 1-phosphate receptor 3 (Homo sapiens) (Q99500 whole entry): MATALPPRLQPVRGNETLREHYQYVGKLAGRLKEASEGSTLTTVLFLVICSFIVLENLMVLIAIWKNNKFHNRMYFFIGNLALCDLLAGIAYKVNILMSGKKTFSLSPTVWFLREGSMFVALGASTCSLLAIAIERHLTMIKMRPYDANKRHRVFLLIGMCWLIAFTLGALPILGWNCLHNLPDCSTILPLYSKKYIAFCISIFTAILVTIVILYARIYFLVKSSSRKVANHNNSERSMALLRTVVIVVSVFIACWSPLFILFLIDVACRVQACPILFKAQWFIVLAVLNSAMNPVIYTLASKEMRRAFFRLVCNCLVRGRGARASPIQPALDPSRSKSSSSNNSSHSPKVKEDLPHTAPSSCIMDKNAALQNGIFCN
Chain of Sphingosine 1-phosphate receptor 1 (Mus musculus) (O08530 whole entry): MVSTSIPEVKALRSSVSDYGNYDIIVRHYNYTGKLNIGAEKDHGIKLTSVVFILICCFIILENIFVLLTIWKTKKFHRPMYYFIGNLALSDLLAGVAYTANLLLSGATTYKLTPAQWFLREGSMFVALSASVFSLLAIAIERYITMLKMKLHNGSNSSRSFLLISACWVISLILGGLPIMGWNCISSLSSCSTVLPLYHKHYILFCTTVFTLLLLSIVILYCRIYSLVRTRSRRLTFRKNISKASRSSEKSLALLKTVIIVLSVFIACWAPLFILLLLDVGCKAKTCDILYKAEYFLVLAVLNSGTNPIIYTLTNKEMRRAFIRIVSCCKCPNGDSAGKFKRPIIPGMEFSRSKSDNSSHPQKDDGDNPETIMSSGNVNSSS
Chain of Cytochrome P450 2D6 (P10635 whole entry): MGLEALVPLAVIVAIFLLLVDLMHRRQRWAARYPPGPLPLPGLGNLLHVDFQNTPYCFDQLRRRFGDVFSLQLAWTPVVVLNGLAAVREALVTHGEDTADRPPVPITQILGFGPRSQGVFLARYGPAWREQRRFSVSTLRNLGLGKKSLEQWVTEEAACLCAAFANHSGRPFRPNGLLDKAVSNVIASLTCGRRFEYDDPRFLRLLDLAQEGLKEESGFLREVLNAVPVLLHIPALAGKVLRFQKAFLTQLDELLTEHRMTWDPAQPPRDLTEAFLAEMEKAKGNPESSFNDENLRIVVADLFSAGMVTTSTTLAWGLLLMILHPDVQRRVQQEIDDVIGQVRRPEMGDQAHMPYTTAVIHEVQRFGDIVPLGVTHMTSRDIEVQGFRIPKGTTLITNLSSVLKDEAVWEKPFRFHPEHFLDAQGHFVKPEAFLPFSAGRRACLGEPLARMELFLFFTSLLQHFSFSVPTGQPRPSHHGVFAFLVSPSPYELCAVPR

Structure (SMILES)	EC50 [1]	microsomal CLint [3]	also measured
CCn1c([C@@H](C)NS(=O)(=O)C2CCCC2)nc2ccc(C(F)(F)F)cc21	1800 nM	–	–
CCc1nnc([C@@H](C)NS(=O)(=O)c2ccc(Cl)cc2)n1CC	–	–	inhibition [2]: inactive
CCn1c(C(C)NS(=O)(=O)c2ccc(Cl)cc2)nc2cccnc21 (centres undefined)	2340 nM	94 µL/min/mg	–
CCCn1ncc(S(=O)(=O)N[C@H](C)c2nc3ccc(C(F)(F)F)cc3n2CC)c1C	800 nM	> 100 µL/min/mg	–
CCn1c([C@@H](C)NS(=O)(=O)c2ccc(Cl)cc2)nc2ccc(S(C)(=O)=O)cc21	1840 nM	< 5 µL/min/mg	–
CCn1c([C@@H](C)NS(=O)(=O)c2ccc(Cl)cc2)nc2cc(CO)ccc21	180 nM	88 µL/min/mg	–
CCn1c([C@@H](C)NS(=O)(=O)c2ccc(Cl)cc2)nc2cc(N3CCOCC3)ccc21	2420 nM	45 µL/min/mg	–
CCn1c([C@@H](C)NS(=O)(=O)c2ccc(C#N)cc2)nc2cnc(OC)cc21	9 nM	–	Activity (Cytochrome P450 3A5 [4]): < 40%; logD [5]: 1.4; Activity [6]: 18%; Activity (Cytochrome P450 3A4 [7]): < 40%
CCn1c([C@@H](C)NS(=O)(=O)c2ccc(Cl)cc2)nc2cc(C(N)=O)ccc21	190 nM	< 5 µL/min/mg	–
CCn1c([C@@H](C)NS(=O)(=O)c2ccc(Cl)cc2)nc2cccc(Cl)c21	800 nM	> 100 µL/min/mg	–
CCn1c([C@@H](C)NS(=O)(=O)c2ccccn2)nc2ccc(C(F)(F)F)cc21	9200 nM	< 3 µL/min/mg	–
CCn1c([C@@H](C)NS(=O)(=O)c2ccc(C)cc2)nc2ccc(C(F)(F)F)cc21	24 nM	> 100 µL/min/mg	–
CCn1c([C@@H](C)NS(=O)(=O)C2CC2)nc2ccc(C(F)(F)F)cc21	9000 nM	< 3 µL/min/mg	–
CCCn1cc(S(=O)(=O)N[C@H](C)c2nc3ccc(C(F)(F)F)cc3n2CC)c(C)n1	420 nM	> 100 µL/min/mg	–
CCn1c([C@@H](C)NS(=O)(=O)c2ccc(Cl)cc2)nc2ccc(CO)cc21	5 nM	84 µL/min/mg	–
CCn1c([C@@H](C)NS(=O)(=O)c2cccc(Cl)c2)nc2ccc(C(F)(F)F)cc21	27 nM	> 100 µL/min/mg	–
CCn1c([C@@H](C)NS(=O)(=O)c2ccc(Cl)cc2)nc2cc(F)c(Cl)cc21	1 nM	> 100 µL/min/mg	–
CCn1c([C@@H](C)NS(=O)(=O)c2ccc(C#N)nc2)nc2cnc(OC)cc21	28 nM	–	Activity (Cytochrome P450 3A5 [4]): < 40%; logD [5]: 1; Activity [6]: 11%; Activity (Cytochrome P450 3A4 [7]): < 40%
CCn1c([C@@H](C)NS(=O)(=O)c2cnc(NC(C)=O)s2)nc2ccc(C(F)(F)F)cc21	2200 nM	15 µL/min/mg	–
CCn1c([C@@H](C)NS(=O)(=O)c2cn(C)nc2C)nc2ccc(C(F)(F)F)cc21	1000 nM	28 µL/min/mg	–
CCn1c([C@@H](C)NS(=O)(=O)c2cn(C)c(C)n2)nc2ccc(C(F)(F)F)cc21	4000 nM	43 µL/min/mg	–
CCn1c(C(C)NS(=O)(=O)c2ccc(Cl)cc2)nc2cnccc21 (centres undefined)	210 nM	35 µL/min/mg	IC50 (Cytochrome P450 2C19): 910 nM; IC50 (Cytochrome P450 2D6): 230 nM

Structure (SMILES)	EC50 [1]	microsomal CLint [3]	also measured
CCn1c([C@@H](C)NS(=O)(=O)c2ccc(Cl)cc2)nc2ccc(CN(C)C)cc21	23500 nM	30 µL/min/mg	–
CCn1c(C(C)NS(=O)(=O)c2ccc(Cl)cc2)nc2ncccc21 (centres undefined)	310 nM	15 µL/min/mg	–
CCn1c([C@@H](C)NS(=O)(=O)c2ccc(Cl)cc2)nc2ccccc21	50 nM	> 100 µL/min/mg	bioavailability [8]: 5%; inhibition [9]: Active; inhibition [10]: Active
CCn1c([C@@H](C)NS(=O)(=O)c2c(F)cc(F)cc2F)nc2ccc(C(F)(F)F)cc21	240 nM	19 µL/min/mg	–
CCn1c([C@@H](C)NS(=O)(=O)c2cnc(C)n2C)nc2ccc(C(F)(F)F)cc21	650 nM	58 µL/min/mg	–
CCn1c([C@@H](C)NS(=O)(=O)c2ccc(F)cc2)nc2ccc(C(F)(F)F)cc21	7 nM	26 µL/min/mg	inhibition [11]: Active
CCn1c([C@@H](C)NS(=O)(=O)c2cccc(C#N)c2)nc2ccc(C(F)(F)F)cc21	57 nM	> 100 µL/min/mg	–
CCn1c([C@@H](C)NS(=O)(=O)c2ccc(C#N)cc2)nc2cnc(C(F)(F)F)cc21	3 nM	–	Activity (Cytochrome P450 3A5 [4]): < 40%; logD [5]: 1.6; Activity [6]: 32%; Activity (Cytochrome P450 3A4 [7]): < 40%
CCn1c([C@@H](C)NS(=O)(=O)c2ccc(C#N)cc2)nc2cnc(C3CC3)cc21	6 nM	–	Activity (Cytochrome P450 3A5 [4]): < 40%; logD [5]: 1.9; Activity [6]: 27%; Activity (Cytochrome P450 3A4 [7]): < 40%
CCn1c([C@@H](C)NS(=O)(=O)c2cccnc2)nc2ccc(C(F)(F)F)cc21	30 nM	> 100 µL/min/mg	IC50 (Cytochrome P450 3A5 [12]): 830 nM; IC50 (Cytochrome P450 3A4 [13]): 830 nM
CCn1c([C@@H](C)NS(=O)(=O)c2ccc(NC(C)=O)c(C)c2)nc2ccc(C(F)(F)F)cc21	12400 nM	> 100 µL/min/mg	–
CCn1c([C@@H](C)NS(=O)(=O)c2ccc(C#N)cc2)nc2ccc(C(F)(F)F)cc21	12 nM	34 µL/min/mg	–
CCn1cc(S(=O)(=O)N[C@H](C)c2nc3ccc(C(F)(F)F)cc3n2CC)cn1	590 nM	95 µL/min/mg	–
CCn1c([C@@H](C)NS(=O)(=O)c2ccc(Cl)cc2)nc2ccc(OC)cc21	9 nM	> 100 µL/min/mg	–
CCn1ncc(S(=O)(=O)N[C@H](C)c2nc3ccc(C(F)(F)F)cc3n2CC)c1C	430 nM	> 100 µL/min/mg	–
CCn1c([C@@H](C)NS(=O)(=O)c2cnn(C(C)C)c2C)nc2ccc(C(F)(F)F)cc21	1100 nM	> 100 µL/min/mg	–
CCn1c([C@@H](C)NS(=O)(=O)c2ccc(CC(C)C)cc2)nc2ccc(C(F)(F)F)cc21	1800 nM	> 100 µL/min/mg	–
CCn1c([C@@H](C)NS(=O)(=O)c2ccccc2)nc2ccc(C(F)(F)F)cc21	8 nM	14 µL/min/mg	–
CCn1c([C@@H](C)NS(=O)(=O)c2ccc(Cl)cc2)nc2cc(C#N)ccc21	130 nM	71 µL/min/mg	–
CCn1c([C@@H](C)NS(=O)(=O)c2ccncc2)nc2ccc(C(F)(F)F)cc21	26 nM	45 µL/min/mg	IC50 (Cytochrome P450 2C19): 40 nM
CCn1c(C(C)NS(=O)(=O)c2ccc(Cl)cc2)nc2ccncc21 (centres undefined)	1170 nM	93 µL/min/mg	–
CCn1c([C@@H](C)NS(=O)(=O)c2ccc(C#N)cc2)nc2cnccc21	34 nM	–	Activity (Cytochrome P450 3A5 [4]): < 40%; Activity [6]: 14%; Activity (Cytochrome P450 3A4 [7]): < 40%
